S100A4 inh HTS – inhibitors of human S100A4 binding to myosin IIA peptide; P26447; 360,000 compounds, 0.14% hits; S100A4/TAMRA-MyoIIA peptide fluorescence polarization; inhibition, % at 10.7 µM; AID 652163;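 active = mean inhibition of at least 70% across replicates, with every replicate also reaching that level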
Target sequence (P26447 whole entry, looked up): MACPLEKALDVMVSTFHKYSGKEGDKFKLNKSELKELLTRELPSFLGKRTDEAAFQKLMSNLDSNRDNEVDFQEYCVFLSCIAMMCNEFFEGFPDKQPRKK
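Test system: S100A4 monomer protein. Medium: HEPES buffer with Ca2+, pH 7.2. Reagent: fluorescent myosin IIA peptide, 5 nM. Compound dosing: single-point compound testing. Timing: 5 min between mix addition and reading. Benchmarks: DMSO neutral and TFP positive wells.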
dFosB act – mouse delta FosB homodimer activation | P13346 | purified delta FosB, TAMRA-CDK5 oligo fluorescence polarization; percent of positive-control signal above neutral wells | activation, % at 25 µM | AID 493131 | 340,000 compounds, 0.99% hits;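 active = mean activation above about 17%, with every replicate also reaching it, limit read from the data, passing the limit was not always enough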
Target sequence (P13346 whole entry, looked up): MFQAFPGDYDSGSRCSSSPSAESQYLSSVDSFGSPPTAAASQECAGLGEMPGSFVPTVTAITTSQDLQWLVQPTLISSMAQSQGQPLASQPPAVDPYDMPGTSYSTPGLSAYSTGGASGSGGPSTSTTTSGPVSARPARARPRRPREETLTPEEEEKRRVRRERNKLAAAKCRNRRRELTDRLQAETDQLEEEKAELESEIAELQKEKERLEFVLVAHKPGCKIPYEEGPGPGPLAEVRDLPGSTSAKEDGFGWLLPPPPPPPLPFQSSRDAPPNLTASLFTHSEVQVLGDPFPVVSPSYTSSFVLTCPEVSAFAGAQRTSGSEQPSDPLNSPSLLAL
CFTR F508del cor – CFTR F508del correction in bronchial cells | CFBE cells, YFP halide quenching; stimulated with forskolin plus potentiator P3; % fluorescence drop versus neutral controls | activity (quench increase), % at 7.58 µM | 350,000 compounds, 0.36% hits | AID 720511;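 active = mean added fluorescence quench of at least 8% versus neutral control, with both replicates also reaching 8%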;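 note: cells transiently co-express mutant CFTR-F508del with the halide-sensitive YFP; corrector assay measuring rescue of mutant channel to the surface after 24 h compound exposure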
FGF22 binding-1 – FGF22 (human) thermal shift binding. Q9HCT0. recombinant FGF22 thermal shift, SYPRO orange fluorescence; percent of sucrose octasulfate shift, DMSO zero. activity (Tm shift, normalised), % at 9.99 µM. 340,000 compounds, 1.5% hits. AID 651658;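 active = mean Tm shift, scaled 0 neutral to 100 positive control, at about 1.3% or above, every replicate too, limit read from the data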
Target sequence (Q9HCT0 whole entry, looked up): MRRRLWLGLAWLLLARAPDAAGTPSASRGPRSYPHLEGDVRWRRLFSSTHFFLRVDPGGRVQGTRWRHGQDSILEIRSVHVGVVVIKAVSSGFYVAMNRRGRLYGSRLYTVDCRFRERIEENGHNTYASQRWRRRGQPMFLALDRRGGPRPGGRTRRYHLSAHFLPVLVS
FGF22 binding-2 – binders of human FGF22 by thermal shift; shares compounds with FGF22 binding-1; recombinant FGF22 thermal shift, SYPRO orange fluorescence; thermal shift activity, °C (ΔTm) at 38 µM; 1,000 compounds, 2% hits;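 active = fitted rise in melting shift crosses a set limit at or below the top valid dose tested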
FGF22 TSA DP – binds human FGF22 shifting its melting temperature | Tm shift (activity), % at 38 µM | 50 tested, under 10 active | Thermal shift assay, SYPRO orange, melting temperature shift | shares compounds with FGF22 binding-1;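 active = compounds whose fitted dose curve of melting temperature shift rises past a set threshold within the tested doses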
TSA no protein – shows thermal shift signal without protein, FGF22 counter-screen; shares compounds with FGF22 binding-1; compound-only SYPRO orange thermal shift counter-screen, no protein; AC50, µM (top dose mostly 38 µM); 1,000 compounds, 2% hits; AID 743019;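 active = rising signal whose fitted curve reaches the 0.54 level within the top valid dose, showing a melting point, actives reach about 13 µM in these data; inactive = the rest, including activity in the opposite direction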; note: value is where the raw curve crosses a fixed level and not half-maximal
Active calls of the source: *; i = inactive; nt = no result shown; [ ] = remark or other dose. Shown are actives, neighbours in structure and some others; about 2.2% of the full set was active somewhere.

SMILES | S100A4 inh HTS | dFosB act | CFTR F508del cor | FGF22 binding-1 | FGF22 binding-2 | TSA no protein | others
CCCN1C(=O)/C(=C/C=C2\N(CC)c3ccccc3C2(C)C)SC1=S | nt | -156 | nt | nt | nt | nt
CC1=NN(c2ccc(C)cc2)C(=O)/C1=C\C=C\c1ccccc1 | 0 | 0 | -3 | 0 | nt | nt
Cc1ccc(S(=O)(=O)c2nnn(-c3cccc(F)c3)c2N)cc1 | 11 | 3 | -3 | 1.5* | -0.014 | i
COc1ccc(CN2C(=O)N(c3ccc(OC)cc3)C(=O)C2CC(=O)Nc2ccccc2)cc1 (configuration not stated) | -1 | 0 | 1 | 1.4* | -0.54 | i
O=C(O)c1ccc(Cl)c(S(=O)(=O)Nc2ccc(S(=O)(=O)N3CCCC3)cc2)c1 | 3 | -1 | 1 | 1.4* | -0.13 | i
Cc1ccccc1NC(=O)c1ccc(F)c(S(=O)(=O)NCC2CCCO2)c1 (configuration not stated) | 3 | -3 | 0 | 0 | nt | nt
O=C(N/N=C/c1c[nH]c2ccccc12)c1cccc(O)c1 | 0 | 0 | -1 | 2.1* | 0.52 | i | FGF22 TSA DP=1
C[C@@H]1CN([C@@H](C)CO)C(=O)c2cc(NS(=O)(=O)c3ccc(F)cc3)ccc2O[C@@H](C)CCCCO[C@@H]1CN(C)C(=O)Cc1ccccc1 | nt | nt | 3 | 0 | nt | nt
COC(=O)COC(=O)c1ccccc1NC(=O)c1ccccc1 | 8 | -11 | 2 | 0 | nt | nt
C[C@@H]1CN([C@H](C)CO)C(=O)Cc2cc(NC(=O)Cn3cnnn3)ccc2O[C@@H]1CN(C)C | -37 | nt | -4 | nt | nt | nt
CSc1ncccc1C(=O)Nc1ccc(S(=O)(=O)N2CCCC2)cc1 | 4 | -9 | 1 | 1.6* | 0.21 | i
C[C@H]1CN([C@@H](C)CO)S(=O)(=O)c2ccc(C#Cc3ccccc3)cc2O[C@H]1CN(C)C(=O)Nc1ccccc1 | 2 | nt | 0 | 1 | nt | nt
CCCNC(=O)N1CC2(CN(C(=O)c3ccncc3)C2)c2c([nH]c3cc(OC)ccc23)[C@H]1CO | nt | nt | 0 | nt | nt | nt
CCOC(=O)c1c(C)oc2cc(Br)c(O)c(Br)c12 | -2 | -12 | -3 | 1.4* | 0.025 | i
CC(C)NC(=O)N[C@H]1CC[C@@H](CC(=O)O)O[C@@H]1CO | 3 | nt | 0 | 1.5* | 0.097[42 µM] | i
CCN1/C(=C2\C(=O)N(C)C(=S)N2c2ccccc2)C=Cc2ccccc21 | 6 | -2 | 1 | 0 | nt | nt
Cc1ccc(S(=O)(=O)N[C@@H]2C=C[C@@H](CC(=O)N3CCc4ccccc4C3)O[C@@H]2CO)cc1 | 3 | nt | 0 | 1.3* | 0.12 | i
O=C(NN=Cc1ccc(O)cc1O)c1ccccc1NS(=O)(=O)c1cccs1 | 3 | -3 | 2 | 1.9* | 0.24 | i
C[C@H]1CN([C@@H](C)CO)C(=O)c2cc(NC(=O)NC3CCCCC3)ccc2O[C@H]1CN(C)C(=O)Nc1ccccc1 | -3 | nt | 0 | 0 | nt | nt
C/C=C/c1ccc([C@H]2[C@@H](CO)N(CC3CCOCC3)C23CN(C(=O)COC)C3)cc1 | -3 | nt | 1 | 1.7* | 0.18[42 µM] | i
COc1ccc(C(=O)Nc2nc(CC(=O)NCCc3ccccc3)cs2)cc1 | -1 | -10 | 0 | 2.2* | -0.006 | i
CO[C@H]1CN(C)C(=O)c2ccc(NC(=O)c3ccc(F)cc3)cc2OC[C@@H](C)N(C(=O)CC2CC2)C[C@H]1C | -9 | nt | 1 | -1 | nt | nt
Cn1c(C(=O)NCCc2c[nH]c3ccccc23)cc2sccc21 | 0 | -9 | 0 | 1.6* | 0.002 | i
CC(C)CC(=O)n1sc(NC(=O)c2ccccc2)nc1=O | 1 | -4 | -2 | 2.5* | 0.022 | i
O=C(O)c1cc(-c2ccco2)nn1-c1ccc(Cl)cc1 | -22 | -16 | 0 | 0 | nt | nt
SMILES | S100A4 inh HTS | dFosB act | CFTR F508del cor | FGF22 binding-1 | FGF22 binding-2 | TSA no protein | others
COc1nc(NCCc2ccc(OC)c(OC)c2)nc(OC)n1 | nt | -6 | nt | nt | nt | nt
O=C(N[C@H]1CC[C@@H](CCNS(=O)(=O)c2ccc(F)cc2)O[C@H]1CO)C1CCCC1 | 1 | nt | 0 | 9.7* | 0.12[42 µM] | i
O=C(NC1CCCCC1)c1cc(-c2cccc(Cl)c2)on1 | -3 | -2 | 0 | 3.9* | 0.069 | i
O=S(=O)(N[C@@H]1CC[C@@H](CCn2cc(-c3cccnc3)nn2)O[C@H]1CO)c1ccccc1 | 7 | nt | -1 | 0 | nt | nt
CCCc1cc(=O)[nH]c2nnc(SCC(=O)Nc3ccc4c(c3)OCCO4)n12 | -3 | -5 | -2 | 0 | nt | nt
COc1ccc(NS(=O)(=O)c2cccc(C(=O)NN=Cc3ccc(OC)c(O)c3)c2)cc1 | 1 | 7 | 2 | 34* | -0.19 | i
Nc1nc(O)c(Sc2ccccc2[N+](=O)[O-])c(=O)[nH]1 | 2 | 2 | 0 | 1.9* | 0.026 | i
O=S(=O)(NC1=NCCC1)c1cccc(NS(=O)(=O)c2ccc(F)c(Cl)c2)c1 | -2 | 2 | 2 | 0 | nt | nt
C[C@@H]1CN([C@H](C)CO)C(=O)c2cc(-c3ccccc3)cnc2O[C@H]1CN(C)C(=O)c1ccccc1F | -5 | nt | 0 | 0 | nt | nt
O=C(Nc1nc(-c2ccccn2)cs1)c1cccc(S(=O)(=O)N2CCOCC2)c1 | -6 | -16 | 3 | 1.5* | -0.095 | i
Cc1noc(C)c1S(=O)(=O)N(C)C[C@H]1Oc2ccc(NC(=O)C3CCCCC3)cc2CC(=O)N([C@H](C)CO)C[C@H]1C | 10 | nt | 0 | 0 | nt | nt
O=C(Nc1nccs1)C1CC(=O)N(c2ccc(F)cc2)C1 (configuration not stated) | -6 | 2 | 1 | 1.4* | -0.036 | i | FGF22 TSA DP=0
CC(=O)Oc1ccc(C(=O)Nc2ccccc2C(=O)N2CCCCC2)cc1 | 7 | -8 | -1 | 1.8* | 0.15 | i
CC(=O)N1[C@H](CO)[C@@H](c2ccccc2)C12CN(C(=O)c1ccccn1)C2 | 2 | nt | 0 | 1.3* | 0.13[42 µM] | i
O=S(=O)(NC[C@H]1N[C@H](CO)[C@H]1c1ccccc1)c1ccccc1 | -7 | nt | -1 | 2.4* | 0.14 | i
CN(Cc1c(C(=O)N/N=C/c2ccc(O)cc2)nnn1-c1nonc1N)c1ccccc1 | 2 | 14 | 0 | 1.9* | -0.027 | i | FGF22 TSA DP=0
